# In ChEMBL document CHEMBL3853327 (J Med Chem, 2016):
# Assays:
# [1] = Apparent clearance during terminal phase in Sprague-Dawley rat plasma at 8 mg/kg administered through oral gavage measured at 5 mins to 24 hrs post dosing by LC/MS analysis; format: ADME, organism-based; settings: in vivo
# Method in brief: (§1)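 Male Sprague-Dawley rats, ten randomly split into two groups (n = 5), single gavage dose of 8 or 16 mg·kg−1 in PEG 400/normal saline (70/30, V/V). Jugular sinus blood into heparinized tubes at 5 min to 24 h; plasma separated at 2200g for 8 min, stored −20 °C. Methanol precipitation with internal standard, LC-MS quantitation against plasma standard curves. Parameters reported as mean ± SD.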
# [2] = AUMC (0 to t) in Sprague-Dawley rat plasma at 16 mg/kg administered through oral gavage measured at 5 mins to 24 hrs post dosing by LC/MS analysis; format: ADME, organism-based; settings: in vivo; method in brief: as §1
# [3] = Apparent half life in Sprague-Dawley rat plasma at 8 mg/kg administered through oral gavage measured at 5 mins to 24 hrs post dosing by LC/MS analysis; format: ADME, organism-based; settings: in vivo; method in brief: as §1
# [4] = system: Human immunodeficiency virus 1; test: Fold resistance, ratio of EC50 for HIV1 3B harboring reverse transcriptase K103N mutant infected in human MT4 cells to EC50 for wild type HIV1 3B harboring reverse transcriptase infected in human MT4 cells; format: functional
# Method in brief: (§2)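 Fold resistance is the EC50 against the mutant HIV-1 strain divided by the EC50 against WT IIIB. Both EC50s come from the MT-4 MTT cytoprotection assay (5-day read, 100−300 CCID50 inoculum).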
# [5] = VRT (0 to t) in Sprague-Dawley rat plasma at 16 mg/kg administered through oral gavage measured at 5 mins to 24 hrs post dosing by LC/MS analysis; format: ADME, organism-based; settings: in vivo; method in brief: as §1
# [6] = system: Human immunodeficiency virus 1; test: Potency index, ratio of ETV EC50 to compound EC50 for HIV1 3B harboring reverse transcriptase F227L/V106A double mutant infected in human MT4 cells; format: functional
# [7] = system: Human immunodeficiency virus 1; test: Potency index, ratio of ETV EC50 to compound EC50 for HIV1 3B harboring reverse transcriptase YI88L mutant infected in human MT4 cells; format: functional
# [8] = system: Human immunodeficiency virus 1; test: Potency index, ratio of ETV EC50 to compound EC50 for wild type HIV1 3B harboring reverse transcriptase infected in human MT4 cells; format: functional
# [9] = Selectivity index, ratio of CC50 for human mock-infected MT4 cells to EC50 for HIV1 3B harboring reverse transcriptase K103N mutant infected in human MT4 cells; format: toxicity, cell-based; settings: MT4 cells (mock-infected for CC50, HIV-1 infected for EC50)
# Method in brief: (§3)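 Selectivity index is CC50/EC50. CC50 is the concentration that reduces OD540 of mock-infected MT-4 cells by 50% in the 5-day MTT assay. EC50 is the 50% protection from virus-induced cytopathicity, measured in parallel on infected wells.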
# [10] = AUMC (0 to t) in Sprague-Dawley rat plasma at 8 mg/kg administered through oral gavage measured at 5 mins to 24 hrs post dosing by LC/MS analysis; format: ADME, organism-based; settings: in vivo; method in brief: as §1
# [11] = Apparent volume of distribution during terminal phase in Sprague-Dawley rat plasma at 8 mg/kg administered through oral gavage measured at 5 mins to 24 hrs post dosing by LC/MS analysis; format: ADME, organism-based; settings: read-out: Vz/F; method in brief: as §1
# [12] = Apparent volume of distribution during terminal phase in Sprague-Dawley rat plasma at 16 mg/kg administered through oral gavage measured at 5 mins to 24 hrs post dosing by LC/MS analysis; format: ADME, organism-based; settings: read-out: Vz/F; method in brief: as §1
# [13] = Apparent clearance during terminal phase in Sprague-Dawley rat plasma at 16 mg/kg administered through oral gavage measured at 5 mins to 24 hrs post dosing by LC/MS analysis; format: ADME, organism-based; settings: read-out: CLz/F (converted); method in brief: as §1
# [14] = AUC (0 to t) in Sprague-Dawley rat plasma at 8 mg/kg administered through oral gavage measured at 5 mins to 24 hrs post dosing by LC/MS analysis; format: ADME, organism-based; parameters: dose 8 mg/kg, time 0.083-24 hr, route oral; method in brief: as §1
# [15] = AUMC (0 to infinity) in Sprague-Dawley rat plasma at 16 mg/kg administered through oral gavage measured at 5 mins to 24 hrs post dosing by LC/MS analysis; format: ADME, organism-based; settings: in vivo; method in brief: as §1
# [16] = system: Human immunodeficiency virus 1; test: Potency index, ratio of ETV EC50 to compound EC50 for HIV1 3B harboring reverse transcriptase E138K mutant infected in human MT4 cells; format: functional
# [17] = system: Human immunodeficiency virus 1; test: Potency index, ratio of ETV EC50 to compound EC50 for HIV1 3B harboring reverse transcriptase L100I mutant infected in human MT4 cells; format: functional
# [18] = Selectivity index, ratio of CC50 for human mock-infected MT4 cells to EC50 for HIV1 3B harboring reverse transcriptase F227L/V106A double mutant infected in human MT4 cells; format: toxicity, cell-based; settings: MT4 cells (mock-infected for CC50, HIV-1 infected for EC50); method in brief: as §3
# [19] = system: Human immunodeficiency virus 1; test: Fold resistance, ratio of EC50 for HIV1 3B harboring reverse transcriptase Y188L mutant infected in human MT4 cells to EC50 for wild type HIV1 3B harboring reverse transcriptase infected in human MT4 cells; format: functional; method in brief: as §2
# [20] = system: Human immunodeficiency virus 1; test: Potency index, ratio of ETV EC50 to compound EC50 for HIV1 3B harboring reverse transcriptase Y181C mutant infected in human MT4 cells; format: functional
# [21] = Selectivity index, ratio of CC50 for human mock-infected MT4 cells to EC50 for HIV1 3B harboring reverse transcriptase L100I mutant infected in human MT4 cells; format: toxicity, cell-based; settings: MT4 cells (mock-infected for CC50, HIV-1 infected for EC50); method in brief: as §3
# [22] = system: Human immunodeficiency virus 1; test: Fold resistance, ratio of EC50 for HIV1 3B harboring reverse transcriptase Y181C mutant infected in human MT4 cells to EC50 for wild type HIV1 3B harboring reverse transcriptase infected in human MT4 cells; format: functional; method in brief: as §2
# [23] = Tmax in Sprague-Dawley rat plasma at 16 mg/kg administered through oral gavage measured at 5 mins to 24 hrs post dosing by LC/MS analysis; format: ADME, organism-based; settings: in vivo; method in brief: as §1
# [24] = Apparent half life in Sprague-Dawley rat plasma at 16 mg/kg administered through oral gavage measured at 5 mins to 24 hrs post dosing by LC/MS analysis; format: ADME, organism-based; settings: in vivo; method in brief: as §1
# [25] = AUC (0 to t) in Sprague-Dawley rat plasma at 16 mg/kg administered through oral gavage measured at 5 mins to 24 hrs post dosing by LC/MS analysis; format: ADME, organism-based; parameters: time lower 0.083 hr, dose 16 mg/kg, time upper 24 hr, route oral; method in brief: as §1
# [26] = system: Human immunodeficiency virus 1; test: Fold resistance, ratio of EC50 for HIV1 3B harboring reverse transcriptase F227L/V106A double mutant infected in human MT4 cells to EC50 for wild type HIV1 3B harboring reverse transcriptase infected in human MT4 cells; format: functional; method in brief: as §2
# [27] = Antiviral activity against HIV2 ROD harboring reverse transcriptase infected in human MT4 cells assessed as protection against virus induced cytotoxicity after 5 days by MTT assay; format: functional, cell-based, Human immunodeficiency virus type 2 (ISOLATE ROD); settings: Human immunodeficiency virus 2, MT4, 120 h
# Method in brief: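 MTT cytopathicity assay in MT-4 cells (6 × 10^5 cells/mL). Compounds serially diluted 5-fold in triplicate wells, run in parallel on infected and mock-infected cells. Virus added at 100−300 CCID50 per well. Viability read spectrophotometrically at 540 and 690 nm after 5 days, using the median OD of three wells. EC50 is the concentration giving 50% protection from viral cytopathogenicity.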
# [28] = VRT (0 to infinity) in Sprague-Dawley rat plasma at 8 mg/kg administered through oral gavage measured at 5 mins to 24 hrs post dosing by LC/MS analysis; format: ADME, organism-based; settings: in vivo; method in brief: as §1
# [29] = Selectivity index, ratio of CC50 for human mock-infected MT4 cells to EC50 for HIV1 3B harboring reverse transcriptase Y188L mutant infected in human MT4 cells; format: toxicity, cell-based; settings: MT4 cells (mock-infected for CC50, HIV-1 infected for EC50); method in brief: as §3
smiles,measurement,setting,value
Cc1cc(C#N)cc(C)c1Oc1nc(NC2CCN(Cc3ccc(S(N)(=O)=O)cc3)CC2)nc2ccsc12,CLz/F,[1],172 mL/min/kg
same,AUMCt,[2],5458.8 ug/L.hr
same,t1/2(app),[3],2.51 h
same,Ratio EC50,[4],<3
same,VRT(t),[5],9.29 hr2
same,Ratio EC50,[6],7
same,Ratio EC50,[7],7
same,Ratio EC50,[8],3
same,selectivity ratio,[9],> 67400
same,AUMCt,[10],5690.8 ug/L.hr
same,Vd/F,[11],38.2 L/kg
same,Vd/F,[12],50.1 L/kg
same,CL/F,[13],155 mL/min/kg
same,AUC(0-t),[14],1680 ng·h/mL
same,AUMC,[15],7215.795 ug/L.hr
same,Ratio EC50,[16],5
same,Ratio EC50,[17],1.6
same,selectivity ratio,[18],> 78100
same,Ratio EC50,[19],<3
same,Ratio EC50,[20],5
same,selectivity ratio,[21],> 159000
same,Ratio EC50,[22],<3
same,Tmax,[23],0.8 h
same,t1/2(app),[24],3.6 h
same,AUC(0-t),[25],1670 ng·h/mL
same,Ratio EC50,[26],<3
same,EC50,[27],≥ 228 µM
same,VRT,[28],13.31 hr2
same,selectivity ratio,[29],> 70000
